Rce1 inh: inhibitors of yeast Ras-converting enzyme | Q03530 | yeast membranes, quenched prenylated peptide cleavage fluorescence | calls only | 0.27% of 290,000 active | AID 2563;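 active means fall in fluorescence gain of 50% or more versus controls, with final raw signal at or below 3038400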;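 further: plate controls were neutral control wells for no effect and wells lacking membranes for full effect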
Target sequence (Q03530 whole entry, looked up): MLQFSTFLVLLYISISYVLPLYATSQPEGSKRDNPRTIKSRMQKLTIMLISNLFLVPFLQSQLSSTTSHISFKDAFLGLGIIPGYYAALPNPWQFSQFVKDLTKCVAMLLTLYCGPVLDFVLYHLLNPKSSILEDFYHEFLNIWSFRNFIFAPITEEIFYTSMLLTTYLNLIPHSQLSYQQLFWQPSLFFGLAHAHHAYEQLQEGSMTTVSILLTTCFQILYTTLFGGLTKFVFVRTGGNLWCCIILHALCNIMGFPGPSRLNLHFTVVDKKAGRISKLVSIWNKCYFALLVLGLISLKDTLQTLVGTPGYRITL
T cell modulator: modulates CD8 T cell binding to vesicles. 2C CD8+ T cell-vesicle binding, flow cytometry; stronger effect = lower value. 0.068% of 330,000 active. response (vesicle binding), % at 7 µM. AID 2052;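 active means response, share of CD8 T cells binding vesicles, and their 90th percentile fluorescence all below set limits, cut at about 80% in these data, passing the limit was not always enough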;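 further: values below 100% mean blocked vesicle binding to the CD8+ T cells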
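Also added: QL9-peptide-loaded Drosophila micro-vesicles bearing Ld, ICAM-1 and B7-1; Test system: purified 2C TCR transgenic mouse naive CD8+ T cells; Measured by: cytometric PE anti-B7-1 and Alexa647 anti-CD8 signals after 1% paraformaldehyde fixation; Timing: binding step 1.5 h, 37 °C, antibody labelling 20 min, ice.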
MEKK3 PB1 HTS: MEKK3-MEK5 PB1 interaction, increase or decrease | Q99759 | bead-based flow cytometry, Alexa488-MEK5 binding to MEKK3; actives lie on both sides; 0 = blocked by unlabeled MEK5, 100 = vehicle | binding response (% of control), % at 10 µM | 1.4% of 290,000 active;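 active means binding response more than 3 SD above or below the average of its plate-row segment, actives on both sides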;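 further: Alexa488 bead fluorescence after subtracting the streptavidin-only scavenger bead signal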
MEKK2wt PB1 HTS: raises or lowers MEK5 binding to wildtype human MEKK2 PB1 domain; binding response (% of control), % at 10 µM; bead flow cytometry, Alexa488-MEK5 binding to MEKK2 WT; actives lie on both sides; Q9Y2U5; 1.1% of 290,000 active; AID 1531; in the data active means binding response below about 67% or above about 130%
MEKK2mut PB1 HTS: signal of MEK5 binding to mutant human MEKK2 PB1 domain; bead flow cytometry, Alexa488-MEK5 binding to MEKK2 mutant; percent response, % at 10 µM; 0.35% of 290,000 active; in the data active means percent response above about 24%, passing the limit was not always enough
UCH37 DUB inh: inhibitors of human deubiquitinating enzyme UCH37; purified proteasome/UCH37, Ub-AMC cleavage fluorescence; AID 588478; 0.33% of 330,000 active; Q9Y5K5; inhibition, % (test concentration not listed);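 active means mean inhibition over replicate wells above about 20%, limit read from the data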;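 further: 0% = compound-free wells with enzyme and 100% = wells lacking proteasome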
Target sequence (Q9Y5K5 whole entry, looked up): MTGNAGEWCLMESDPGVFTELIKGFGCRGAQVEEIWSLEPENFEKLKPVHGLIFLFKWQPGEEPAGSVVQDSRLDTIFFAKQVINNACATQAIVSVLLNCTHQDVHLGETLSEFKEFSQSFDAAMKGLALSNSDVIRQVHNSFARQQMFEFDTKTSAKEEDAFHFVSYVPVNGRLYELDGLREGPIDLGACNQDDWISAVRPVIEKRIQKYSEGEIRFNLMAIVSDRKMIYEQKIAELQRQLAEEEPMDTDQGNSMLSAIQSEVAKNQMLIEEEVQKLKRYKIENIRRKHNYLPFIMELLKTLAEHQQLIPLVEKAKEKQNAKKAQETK
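Signal – fluorescence, ex 355 nm, em 460 nm · System – Proteasome-bound UCH37 · Input – 0.15 nM proteasome as dispensed · Timing – 30 min preincubation with enzyme, 25 min cleavage at room temperature · Read-out basis – percent inhibition of cleavage signal versus uninhibited and no-proteasome wells · Medium – Tris-HCl pH 7.4 with ATP-MgCl2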
UCH37 reconfirm: reconfirmed inhibitor of human deubiquitinase UCH37. shares compounds with UCH37 DUB inh. 27% of 480 active. Proteasome-bound UCH37, Ub-AMC cleavage fluorescence. inhibition, % at 20 µM;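 active means average inhibition over replicates above about 50%, so the earlier screening hit is confirmed, limit read from the data; inactive means the rest, counted as false positives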;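 further: based on cleavage rate fitted by regression over a 30 min kinetic read; 0% = proteasome plus Ub-AMC and 100% = Ub-AMC without proteasome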
* marks the source's active call; other numbers are inactive results; i = inactive; nt = no result given. An excerpt weighted towards active compounds, which were near 2.5% of everything screened.

SMILES	Rce1 inh	T cell modulator	MEKK3 PB1 HTS	MEKK2wt PB1 HTS	MEKK2mut PB1 HTS	UCH37 DUB inh	UCH37 reconfirm
CC1=CC(C)[C@H](C=Nn2c(=O)[nH]c3c([nH]c4ccc(Br)cc43)c2=O)C(C)C1 (stereo not given in full)	nt	nt	nt	nt	nt	-6	nt
COc1cc(C2C(C(=O)c3ccc(C)o3)=C(O)C(=O)N2c2cc(C)on2)ccc1O (stereo not given)	i	244	101	98	0	46*	14
CCOC(=O)c1ccc(N2C(=O)CC(NNC(=O)c3ccc(Br)s3)C2=O)cc1 (stereo not given)	i	181	97	101	-2	4	nt
Cc1cc([N+](=O)[O-])ccc1-c1ccc(C=NNC(=O)c2ccc(Br)o2)o1	nt	nt	nt	nt	nt	8	nt
O=C1OC(c2ccc3ccccc3c2O)(c2ccc3ccccc3c2O)c2ccccc21	nt	nt	nt	nt	nt	26*	-36
O=C1NC(=S)S/C1=C\C=C\c1ccc([N+](=O)[O-])o1	nt	nt	87	78	-23	28*	32
CCOC(=O)C(=NNc1ccccc1Cl)N1CCN(c2ccccc2OC)CC1	nt	nt	nt	nt	nt	3	nt
CC(=O)Nc1ccc(NC(=O)CCOc2ccccc2C)cc1	i	164	104	104	1	2	nt
Cc1ccc(NC2=CC(=O)C(=O)c3ccccc32)c(C)c1	nt	307	nt	nt	nt	36*	5
CCOC(=O)c1sc(=S)n(CC)c1N	i	298	105	105	12	52*	25
CN1CCS/C1=C\C=C1/SC(=S)N(CC(=O)O)C1=O	nt	nt	112	101	0	39*	38
COc1ccccc1C1CC(c2cccc(NS(C)(=O)=O)c2)=NN1S(=O)(=O)c1ccccc1 (stereo not given)	i	283	88	91	-14	6	nt
Cc1[nH]n(-c2ccccc2)c(=O)c1C(C[N+](=O)[O-])c1ccc(Cl)cc1 (stereo not given)	i	229	88	91	-3	41*	-1
O=C(O)c1ccc(NC2=CC(=NS(=O)(=O)c3ccccc3)c3ccccc3C2=O)cc1	nt	nt	nt	nt	nt	95*	98*
CN(C)/C=C1/NC(=S)NC1=O	i	287	84	74	-12	27*	11
CC1(C)Cc2ccccc2C(c2cc3ccccc3oc2=O)=N1	i	198	99	104	-2	36*	-4
COc1ccccc1C=NNc1nc(C)c(C(C)=O)s1	nt	nt	nt	nt	nt	-1	nt
COc1ccc(CNc2nc3c(c(=O)[nH]c(=O)n3C)n2CCCc2ccccc2)cc1	i	644	98	100	4	6	nt
O=C(NCc1ccccc1)C(c1ccco1)N(C(=O)c1cnccn1)c1ccc(F)cc1 (stereo not given)	i	367	nt	nt	nt	nt	nt
O=C1CCCC2=C1C(c1ccc3c(c1)OCO3)c1c([nH]n(-c3ccccc3)c1=O)N2 (stereo not given)	i	392	99	97	-4	32*	33
CCOC(=O)/C(=N/Nc1ccccc1)c1csc(Nc2ccccc2)n1	i	296	96	109	2	nt	nt
CCN(CC)CCCNC1=C(Cl)C(=O)c2ccccc2C1=O	i	150	99	105	2	27*	39
COc1ccccc1/C=C/C(=O)NCC(=O)NN=C(C)c1ccco1	nt	nt	nt	nt	nt	-17	nt
C[n+]1ccc(C=NNc2nc(Cl)c(C#N)c(Cl)c2Cl)cc1	nt	nt	nt	nt	nt	25*	32
Cc1c(C)n(Cc2ccc(F)cc2)c2ccc(C(=O)NCCCN3CCOCC3)cc12	i	248	103	117	7	-5	nt
SMILES	Rce1 inh	T cell modulator	MEKK3 PB1 HTS	MEKK2wt PB1 HTS	MEKK2mut PB1 HTS	UCH37 DUB inh	UCH37 reconfirm
CCOc1ccc(C=NOC(C)C(=O)NCc2ccc3c(c2)OCO3)cc1 (stereo not given)	nt	nt	nt	nt	nt	4	nt
CN1C(=O)/C(=C\C=C2/CCCN2C)N(C)C1=S	i	285	103	101	0	39*	31
CCN1C(=O)/C(=C/C=C2/CCCN2C)OC1=S	i	141	101	90	-7	29*	36
COc1cc(C=NNC(=O)c2cc(-c3cccc(Br)c3)nc3ccccc23)cc(OC)c1O	nt	nt	nt	nt	nt	-3	nt
CCOc1cccc(-c2c(C(=O)NN=Cc3ccco3)nnn2-c2nonc2N)c1	nt	nt	nt	nt	nt	3	nt
Cc1ccccc1OCC(=O)ON=C(N)Cc1ccc(Cl)cc1	nt	nt	nt	nt	nt	44*	15
CN1c2ccccc2C(O)=C(C(=O)Nc2ccccc2)S1(=O)=O	i	324	98	99	0	nt	nt
CCOC(=O)N1CCN(C2=C(NS(=O)(=O)c3ccc(NC(C)=O)cc3)C(=O)c3ccccc3C2=O)CC1	i	425	96	101	1	30*	15
CC1=NN(c2ccccc2)C(=O)/C1=C/C=C/C=C/N(C)C	nt	251	102	94	-6	32*	30
CC(C)c1ccc(S(=O)(=O)N=C2C=C(Sc3ncn[nH]3)C(=O)c3ccccc32)cc1	nt	nt	nt	nt	nt	67*	62*
O=C1NC(=O)C(=Cc2ccccc2[N+](=O)[O-])S1	nt	nt	nt	nt	nt	86*	99*
Cc1[nH]c2ccccc2c1C=NNC(=O)CNC(=O)c1ccc2c(c1)OCCO2	nt	nt	nt	nt	nt	4	nt
O=C1C(Nc2cccc(O)c2)=C(N2CCCCC2)C(=O)c2ccccc21	i	304	98	91	-3	31*	35
O=C(NC(=S)Nc1ccc(Oc2ccc(Cl)cc2)cc1)c1ccccc1	i	216	92	91	-5	47*	6
CCc1nc(N2CCN(C(C)=O)CC2)c2c3c(sc2n1)CC(C(C)(C)C)CC3 (stereo not given)	i	137	101	107	4	-2	nt
COc1ccc(C=NNC(=O)c2ccccc2O)cc1COc1ccccn1	nt	nt	nt	nt	nt	8	nt
Cc1ccc(C(=O)Nc2ccncc2)cc1[N+](=O)[O-]	i	213	102	102	-4	1	nt
O=C1C(Cl)=C(NCCc2ccccc2)C(=O)c2ccccc21	nt	nt	nt	nt	nt	76*	87*
Cc1[nH][nH]c(=O)c1C(c1c(C)[nH][nH]c1=O)c1cn(Cc2ccc(Cl)c(Cl)c2)c2ccccc12	i	422	100	83	2	47*	24
Cc1ccc(S(=O)(=O)NCCC(=O)N2CCC(Cc3ccccc3)CC2)cc1	i	307	nt	nt	nt	-2	nt
Cc1ccc(C=NNC(=O)c2ccc3ccccc3c2)s1	nt	nt	nt	nt	nt	-3	nt
Cc1ccc(NC(=O)CN2C(=O)S/C(=C/c3ccc(O)c([N+](=O)[O-])c3)C2=O)cc1C	nt	nt	99	88	-12	28*	48
CCn1c(=O)c(C(=O)NCCc2ccccc2)c(O)c2ccccc21	i	455	98	101	0	-1	nt
O=C(/C=C/c1ccco1)N(Cc1ccccc1)C1CCS(=O)(=O)C1 (stereo not given)	i	269	97	101	-8	5	nt
